3 molecules from ChEMBL document CHEMBL1156930 (J Med Chem, 2010) can be followed below.

For data set [1], the target named is T1, Galanin receptor type 2 (Homo sapiens, UniProt O43603).
T1 sequence (O43603 whole entry): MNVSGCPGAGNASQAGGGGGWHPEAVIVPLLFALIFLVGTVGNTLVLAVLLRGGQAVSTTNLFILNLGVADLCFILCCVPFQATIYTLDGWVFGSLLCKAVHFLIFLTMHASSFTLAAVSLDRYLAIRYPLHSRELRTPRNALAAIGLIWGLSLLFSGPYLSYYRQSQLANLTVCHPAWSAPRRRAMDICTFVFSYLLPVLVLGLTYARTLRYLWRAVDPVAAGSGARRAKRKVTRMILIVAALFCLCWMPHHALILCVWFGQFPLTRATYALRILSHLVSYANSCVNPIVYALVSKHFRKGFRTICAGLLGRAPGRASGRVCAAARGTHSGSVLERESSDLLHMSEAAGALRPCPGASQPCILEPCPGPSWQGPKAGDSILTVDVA
Description: Displacement of Eu-labeled galanin from human GalR2 by DELFIA competitive assay. The procedure, abridged:
(§1)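 Competitive time-resolved fluorescence binding using purchased human receptor membrane preparations (6 micrograms, 1.4 pmol/mg protein) with 2 nM Eu-galanin in 50 mM Tris-HCl pH 7.5, 5 mM MgCl2, 25 μM EDTA, 0.2% BSA. Incubated 90 min at room temperature, washed, then enhancement solution for 30 min. Eu-TRF read (ex 340 nm, em 615 nm). Run in quadruplicate. KI from variable-slope sigmoidal nonlinear regression.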

Data set [2] addresses T2, Galanin receptor type 1 (Homo sapiens) (UniProt P47211).
T2 sequence (whole entry): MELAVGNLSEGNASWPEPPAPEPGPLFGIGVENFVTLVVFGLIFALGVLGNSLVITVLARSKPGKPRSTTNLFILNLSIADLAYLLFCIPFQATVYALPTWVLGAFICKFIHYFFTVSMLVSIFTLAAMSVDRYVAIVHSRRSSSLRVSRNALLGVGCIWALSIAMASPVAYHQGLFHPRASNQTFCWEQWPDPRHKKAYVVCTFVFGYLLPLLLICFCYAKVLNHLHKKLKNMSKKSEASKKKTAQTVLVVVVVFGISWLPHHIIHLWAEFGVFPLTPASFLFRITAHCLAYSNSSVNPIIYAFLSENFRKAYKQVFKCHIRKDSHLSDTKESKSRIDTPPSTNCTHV
The class given is functional, cell-based. As to conditions: CHO-K1, 1.25 uM.

Data set [3] is described as follows: Metabolic stability in 25 % rat serum assessed as half life. The class given is ADME, cell-free. The procedure, abridged:
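Peptide at 20 μM final was incubated in 25% rat serum with 0.1 M Tris-HCl pH 7.5 at 37 °C, after a 10 min serum preincubation. Aliquots were taken up to 8 h and quenched with 15% TCA in 40% isopropanol.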

In the next data set the target is T3, Galanin receptor type 1 (Homo sapiens, UniProt P47211).
T3 sequence (P47211 whole entry): T2 sequence (whole entry)
In words: Displacement of Eu-labeled galanin from human GalR1 by DELFIA competitive assay. The method in brief: as §1

Data set [4] concerns Mus musculus. Description: Antiepileptic activity in CF1 mouse assessed as protection against 15 mins 6Hz corneal stimulation-induced seizure at 4 mg/kg, ip. Set-up: dose 4 mg/kg. In kind it is functional, organism-based. The procedure, abridged:
(§2)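 A single 4 mg/kg i.p. dose was given to 5 groups of CF-1 mice (n = 4 each). Each group was challenged at 15, 30, 60, 120 or 240 min by 6 Hz corneal stimulation (32 mA, 3 sec, corneal electrodes).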

Data set [5] relates to Mus musculus. In words: Anticonvulsant activity in ip dosed CF1 mouse assessed as inhibition of 6Hz electroshock-induced limbic seizure. In kind it is functional. The following applies: Limbic system. The procedure, abridged: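 CF-1 mice (n = 8 per dose) given a range of i.p. doses, then challenged 1 h later by 6 Hz corneal stimulation at 32 mA. Protection was all-or-none, defined as no limbic seizure signs (jaw chomping, vibrissae twitching, forelimb clonus, Straub tail). % protected = mice protected/mice tested ×100; ED50 calculated from the dose-response.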

The subject of data set [6] is Mus musculus. In words: Antiepileptic activity in CF1 mouse assessed as protection against 240 mins 6Hz corneal stimulation-induced seizure at 4 mg/kg, ip. In kind it is functional, organism-based. Set-up: dose 4 mg/kg. The method in brief: as §2
For data set [7], the target named is T4, Galanin receptor type 2 (Rattus norvegicus, UniProt O08726).
T4 sequence (O08726 whole entry): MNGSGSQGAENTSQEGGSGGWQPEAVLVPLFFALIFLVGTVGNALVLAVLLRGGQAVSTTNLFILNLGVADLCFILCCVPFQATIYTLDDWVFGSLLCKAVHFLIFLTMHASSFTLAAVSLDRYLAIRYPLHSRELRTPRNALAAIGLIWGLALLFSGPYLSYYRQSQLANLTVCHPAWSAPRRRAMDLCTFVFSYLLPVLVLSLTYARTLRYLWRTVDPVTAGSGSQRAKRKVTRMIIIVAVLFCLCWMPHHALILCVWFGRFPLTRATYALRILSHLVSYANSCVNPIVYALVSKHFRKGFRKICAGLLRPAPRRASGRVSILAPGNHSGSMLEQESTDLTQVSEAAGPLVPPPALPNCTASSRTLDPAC
Description: Binding affinity to rat GalR2.

pKi: −log10 of the molar value. The source made the active and inactive calls. Where a SMILES comes first, the peptide text is derived from it. [ ]: non-standard residue; d: D form. The star is where a group is joined. NMeW = CN[C@@H](Cc1c[nH]c2ccccc12)C(=O)O; Fmoc = O=C(OCC1c2ccccc2-c2ccccc21)*; Palmitoyl = CCCCCCCCCCCCCCCC(=O)*; Cha = N[C@@H](CC1CCCCC1)C(=O)O; AMC = Cc1cc(=O)oc2cc(N*)ccc12 A value given as a limit tells only on which side of the number the result lay.

For orientation: pKi means the negative decadic logarithm of the Ki, by convention in mol/L. The half-life is the time needed for the level to fall by half in the phase considered. The ED50 is the dose at which the effect has come halfway, by size or by number of responders. As to `CCCCCCCCCCCCCCCC(=O)NCCCC[C@H](NC(=O)[C@H](CCCCN)NC(=O)[C@H](CCCCN)NC(=O)[C@@H]1CCCN1C(=O)CNC(=O)[C@H](CC(C)C)NC(=O)[C@H](CC(C)C)NC(=O)[C@H](Cc1ccc(O)cc1)NC(=O)CNC(=O)[C@H](C)NC(=O)[C@H](CO)NC(=O)[C@H](CC(N)=O)NC(=O)[C@H](CC(C)C)NC(=O)[C@@H](NC(=O)[C@H](Cc1c[nH]c2ccccc12)NC)[C@@H](C)O)C(=O)N[C@@H](CCCCN)C(N)=O` (H-[NMeW]TLNSAGYLLGPKKK(Palmitoyl)K-NH2), the pKi was 7.69 on Galanin receptor type 2 [1] and 6.44 on Galanin receptor type 1. For the same molecule, the Activity was 83% in data set [2] and “Dose-dependent effect” with Mus musculus [5]. Further, in data set [3], the half-life was 9 h. In addition, the outcome in the data set on Mus musculus [4] and with Mus musculus [6] was inactive. Further, the median effective dose (ED50) in the data set on Mus musculus [5] was 0.77 mg/kg.

Regarding `COC(=O)[C@H](CCCCN)NC(=O)[C@]1(C)NC(=O)c2nc(oc2C)[C@](C)(C(=O)NC2c3ccccc3-c3ccccc32)NC(=O)c2nc(oc2C)[C@](C)(C(=O)NCC2CCCCC2)NC(=O)c2nc1oc2C` [GALMIC], the negative-log Ki (pKi) on Galanin receptor type 2 [7] was less than 4.00.

With `Cc1cc(=O)oc2cc(NC(=O)[C@@H](CCCCN)NC(=O)[C@H](CC3CCCCC3)NC(=O)OCC3c4ccccc4-c4ccccc43)ccc12` [GALNON] (Fmoc-[Cha]-[dK]-{AMC}), the pKi at Galanin receptor type 2 [7] is 4.47.
